Measurements taken from ChEMBL document CHEMBL4811303, “Synthesis and evaluation of trypanocidal activity of derivatives of naturally occurring 2,5-diphenyloxazoles” (Bioorg Med Chem, 2021).

Tests used:
[1] = Selectivity index, ratio of IC50 for cytotoxicity against bovine MDBK cells to IC50 for Trypanocidal activity against Trypanosoma brucei gambiense; conditions: cattle
[2] = tested on: Trypanosoma brucei gambiense; assay: Trypanocidal activity against Trypanosoma brucei gambiense assessed as reduction in intracellular ATP production incubated for 72 hrs by CellTiter-Glo luminescent cell viability assay; format: functional, organism-based
Method in brief: (§1)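 Bloodstream trypanosomes in 96-well culture were exposed to compound in 5-fold serial dilutions from 25 µg/mL to 1.6 ng/mL for 72 h. Seeding and temperature: T. b. brucei, T. b. gambiense and T. b. rhodesiense at 5×10^3 cells/mL and 37 °C; T. evansi at 1×10^4 cells/mL and 37 °C; T. congolense at 2×10^5 cells/mL and 33 °C. Viability was read as intracellular ATP by CellTiter-Glo luminescence. Three replicates; IC50 calculated.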

[3] = tested on: Trypanosoma evansi; assay: Trypanocidal activity against Trypanosoma evansi assessed as reduction in intracellular ATP production incubated for 72 hrs by CellTiter-Glo luminescent cell viability assay; format: functional, organism-based
Method in brief: as §1

[4] = tested on: Trypanosoma brucei brucei; assay: Trypanocidal activity against Trypanosoma brucei brucei assessed as reduction in intracellular ATP production incubated for 72 hrs by CellTiter-Glo luminescent cell viability assay; format: functional, organism-based
Method in brief: as §1

[5] = tested on: Trypanosoma congolense; assay: Trypanocidal activity against Trypanosoma congolense assessed as reduction in intracellular ATP production incubated for 72 hrs by CellTiter-Glo luminescent cell viability assay; format: functional, organism-based
Method in brief: as §1

[6] = Selectivity index, ratio of IC50 for cytotoxicity against bovine MDBK cells to IC50 for Trypanocidal activity against Trypanosoma brucei rhodesiense
[7] = Selectivity ratio of IC50 for trypanocidal activity against Trypanosoma congolense to trypanocidal activity against Trypanosoma evansi; format: functional
[8] = Selectivity index, ratio of IC50 for cytotoxicity against bovine MDBK cells to IC50 for Trypanocidal activity against Trypanosoma congolense
[9] = tested on: MDBK cells (Bos taurus); assay: Cytotoxicity against bovine MDBK cells assessed as reduction in cell viability incubated for 72 hrs by CCK8 assay
[10] = Selectivity index, ratio of IC50 for cytotoxicity against bovine MDBK cells to IC50 for Trypanocidal activity against Trypanosoma brucei brucei; conditions: cattle
[11] = Selectivity index, ratio of IC50 for cytotoxicity against bovine MDBK cells to IC50 for Trypanocidal activity against Trypanosoma evansi
[12] = tested on: Trypanosoma brucei rhodesiense; assay: Trypanocidal activity against Trypanosoma brucei rhodesiense assessed as reduction in intracellular ATP production incubated for 72 hrs by CellTiter-Glo luminescent cell viability assay; format: functional, organism-based
Method in brief: as §1

SMILES | selectivity ratio [1] | IC50 [2] | IC50 [3] | IC50 [4] | IC50 [5] | selectivity ratio [6] | Ratio IC50 [7] | selectivity ratio [8] | IC50 [9] | selectivity ratio [10] | selectivity ratio [11] | IC50 [12]
Oc1ccccc1-c1coc(-c2cccc(O)c2O)n1 | 6.1 | 1.6 µM | 0.42 µM | 1.3 µM | 0.85 µM | 6.4 | 2 | 11 | 9.7 µM | 7.5 | 23 | 1.5 µM
COc1ccccc1-c1nnc(-c2cccc(OC)c2OC)o1 | 2.4 | 13.3 µM | 7.5 µM | 13.3 µM | 2.7 µM | 2.4 | – | 12 | 32.3 µM | 2.4 | 4.3 | 13.4 µM
CCCOc1ccccc1-c1cnc(-c2cccc(OC)c2OC)o1 | > 10 | 28.2 µM | 28.4 µM | 20.3 µM | 7.6 µM | > 11 | – | > 39 | > 295 µM | > 15 | > 10 | 27.1 µM
COc1cccc(-c2cnc(-c3cccc(OC)c3OC)o2)c1OC | 1.3 | 69.2 µM | 65.5 µM | 70 µM | 26.4 µM | 1.3 | – | 3.4 | 90.8 µM | 1.3 | 1.4 | 70.2 µM
COc1cccc(-c2ncc(-c3ccccc3C)o2)c1OC | 1.4 | 40 µM | 36 µM | 39.1 µM | 3 µM | 1.4 | – | 19 | 56.9 µM | 1.5 | 1.6 | 40 µM
COc1cccc(-c2ncc(-c3ccc(OC)c(OC)c3OC)o2)c1OC | 1.6 | 63.4 µM | 59.8 µM | 64.9 µM | 23.6 µM | 1.5 | – | 4.2 | 99.1 µM | 1.5 | 1.7 | 65 µM
COc1ccc(-c2cnc(-c3cccc(OC)c3OC)o2)cc1 | 0.31 | 74.5 µM | 64.5 µM | 76.4 µM | 17.3 µM | 0.3 | – | 1.3 | 22.8 µM | 0.3 | 0.35 | 77 µM
COc1cccc(-c2ncc(-c3c(OC)cccc3OC)o2)c1OC | 3.5 | 25.8 µM | 26.6 µM | 31.6 µM | 7.7 µM | 2.8 | – | 12 | 91.6 µM | 2.9 | 3.4 | 32.2 µM
Oc1ccccc1-c1cnc(-c2cccc(O)c2O)s1 | 2.4 | 8.2 µM | 4 µM | 7.7 µM | 2.3 µM | 2.6 | – | 8.8 | 20 µM | 2.6 | 5 | 7.8 µM
COc1ccc(-c2cnc(-c3cccc(OC)c3OC)o2)c(OC)c1 | > 9.4 | 31.2 µM | 28.2 µM | 35.4 µM | 1.5 µM | > 10 | – | > 190 | > 293 µM | > 8.3 | > 10 | 28.7 µM
Oc1ccccc1-c1cnc(-c2cccc(O)c2O)o1 | 0.52 | 13.5 µM | 4.7 µM | 9.1 µM | 1.1 µM | 2.5 | – | 6.3 | 7 µM | 0.77 | 1.5 | 2.8 µM
COc1cccc(-c2ncc(-c3ccccc3[N+](=O)[O-])o2)c1OC | > 4.8 | 63.4 µM | 49 µM | 49.6 µM | 8.4 µM | > 5.4 | – | > 36 | > 306 µM | > 6.2 | > 6.3 | 56.4 µM
COc1cccc(-c2ncc(-c3ccccc3N)o2)c1OC | 1 | 46.2 µM | 105 µM | 59.8 µM | 9.1 µM | 0.77 | – | 5.2 | 47.6 µM | 0.8 | 0.45 | 62.1 µM
COc1cccc(-c2cnc(-c3cccc(OC)c3)o2)c1 | > 5.3 | 66.9 µM | 53.9 µM | 62.2 µM | 21.4 µM | > 5.3 | – | > 17 | > 355 µM | > 5.7 | > 6.6 | 66.5 µM
CC(=O)Oc1ccc(OC(C)=O)c(-c2ncc(-c3ccccc3OC(C)=O)o2)c1 | 1.2 | 55.3 µM | 34 µM | 33.6 µM | 14.4 µM | 1.1 | – | 4.4 | 64.2 µM | 1.9 | 1.9 | 56 µM
COc1ccccc1-c1nnc(-c2cccc(OC)c2OC)s1 | > 14 | 22.1 µM | 28.1 µM | 29.8 µM | 3.8 µM | > 11 | – | > 80 | > 305 µM | > 10 | > 11 | 27.2 µM
COc1cccc(-c2ncc(-c3ccccc3N(C)C)o2)c1OC | > 8.8 | 35.2 µM | 24.7 µM | 20.4 µM | 4.6 µM | > 13 | – | > 66 | > 308 µM | > 15 | > 12 | 23.3 µM
COc1ccccc1-c1cnc(-c2cccc(OC)c2OC)s1 | 3.6 | 31.4 µM | 30.9 µM | 32 µM | 5.7 µM | 3.9 | – | 20 | 114 µM | 3.6 | 3.7 | 29.6 µM
CC(=O)Oc1ccc(OC(C)=O)c(-c2cnc(-c3ccccc3)o2)c1 | 0.23 | 41.9 µM | 18.9 µM | 16.6 µM | 3.9 µM | 0.15 | – | 2.4 | 9.6 µM | 0.58 | 0.51 | 64.4 µM
COc1cccc(-c2ncc(-c3ccc4ccccc4c3)o2)c1OC | 0.83 | 51.7 µM | 71.2 µM | 71.5 µM | 45.8 µM | 0.6 | – | 0.93 | 42.7 µM | 0.6 | 0.6 | 71.7 µM
COc1cccc(-c2ncc(-c3ccccc3)o2)c1OC | 0.48 | 84.7 µM | 59.3 µM | 86.6 µM | 4 µM | 0.48 | – | 10 | 40.6 µM | 0.47 | 0.68 | 84.1 µM
